Screening results (PubChem)
HNF4A DNA FP = change in binding of human HNF4 alpha to DNA; 360,000 tested, 0.3% active; activity change, % at 10 µM; HNF4a-FITC DNA binding, fluorescence polarization, 1 h; AID 1224865; P41235; in the data active = activity change above about 30%, passing the limit was not always enough
IDE cell inh = cellular human IDE inhibition; P14735; HEK cells, FAbetaB cleavage, fluorescence polarization; 320,000 tested, 0.41% active; inhibition, % at 5.59 µM;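 active = percent inhibition above the average of all tested compounds plus 3 SD, set per screening campaign, cut at about 16% in these data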;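 also: IDE supplied by intact live HEK cells; FP after avidin binding of uncleaved biotin substrate so inhibition keeps polarization high; 0% = DMSO wells and 100% = 60 µM reference IDE inhibitor Ii1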
TPT1 inhibitor = blocks Candida albicans tRNA 2'-phosphotransferase; recombinant caTPT1, FP RNA substrate dephosphorylation; inhibition, % at 5 µM; 300,000 tested, 0.81% active; AID 1962;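 active = inhibition above the mean of all tested compounds plus 3 SD, set per screening campaign, cut at about 24% in these data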;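 also: plate controls were DMSO alone for no effect and ferristatin control at 100 nM for full effect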
CSN inh = inhibitors of human CSN-mediated cullin deneddylation; Purified CSN, SCF-Nedd8-OG deneddylation, fluorescence polarization; inhibition, % at 12.5 µM; 360,000 tested, 0.38% active;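 active = pattern-corrected inhibition above about 35%, with an unprinted fluorescence ratio check between 0.5 and 1.5, limit read from the data, passing the limit was not always enough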;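 also: 0% = enzyme with substrate and 100% = substrate without enzyme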
Target sequence (Q92905 whole entry, looked up, one chain of several): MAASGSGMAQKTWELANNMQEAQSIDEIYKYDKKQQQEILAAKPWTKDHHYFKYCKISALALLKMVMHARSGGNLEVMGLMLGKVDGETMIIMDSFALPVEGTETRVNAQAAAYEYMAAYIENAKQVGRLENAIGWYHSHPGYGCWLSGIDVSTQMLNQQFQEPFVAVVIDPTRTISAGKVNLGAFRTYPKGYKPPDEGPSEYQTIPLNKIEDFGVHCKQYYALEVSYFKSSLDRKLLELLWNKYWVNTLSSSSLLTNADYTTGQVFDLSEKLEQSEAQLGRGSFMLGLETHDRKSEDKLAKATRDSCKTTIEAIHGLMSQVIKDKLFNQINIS
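Assay system: Purified human Csn5 enzyme expressed in HEK293T cells | Amount: Enzyme 0.24 nM | Measured by: Fluorescence polarization readout | Medium: Tris/NaCl/DTT buffer, pH 7.5 | Compound dosing: One concentration, 12.5 µM, 0.25% DMSO | Times: 90 min incubation of compound, enzyme and substrate at room temperature | Control set: no-enzyme wells high, enzyme-with-substrate wells low | Read-out: % inhibition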
IDE cell activ = IDE (human) activation, cell-based; P14735; HEK cells, FAbeta-B cleavage, fluorescence polarization; 0% vehicle, 100% cell-free pure enzyme wells; activation, % at 5.96 µM; 340,000 tested, 0.073% active;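 active = activation above the mean of all tested compounds plus 3 SD, set per screening campaign, cut at about 17% in these data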
Rpn11 inh = Rpn11 (human) deubiquitinase inhibition; 360,000 tested, 0.59% active; O00487; AID 588493; human 26S proteasome, Ub4-pepOG fluorescence polarization; 20S core pre-blocked with epoxomicin; calls only at 20 µM;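 active = inhibition at 20 µM, scaled to each plate's controls, above about 33%, limit read from the data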
TPT1 inh confirm = TPT1 (C. albicans) inhibition, confirmation; AID 2149; recombinant caTPT1, fluorescence polarization, RNase T1 coupled; inhibition, % at 5 µM; shares compounds with TPT1 inhibitor; 2,400 tested, 74% active;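 active = inhibition above the primary screen limit, the mean inhibition of all tested compounds plus 3 SD, cut at about 25% in these data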
RNase T1 inh = counter-screen for TPT1 inhibitors: inhibitors of Aspergillus oryzae RNase T1. 2,400 tested, 83% active. shares compounds with TPT1 inhibitor. inhibition, % at 5 µM. RNase T1 cleavage, fluorescence polarization, 1536-well. AID 2153;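 active = inhibition above the solvent-only control well mean plus 3 SD, limit set per screening run, cut at about 23% in these data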;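 also: plate controls were DMSO wells with enzyme for no effect and wells without RNase T1 for full effect; inhibitors block cleavage so intact labeled substrate keeps polarization high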
Target sequence (P00651 whole entry, looked up): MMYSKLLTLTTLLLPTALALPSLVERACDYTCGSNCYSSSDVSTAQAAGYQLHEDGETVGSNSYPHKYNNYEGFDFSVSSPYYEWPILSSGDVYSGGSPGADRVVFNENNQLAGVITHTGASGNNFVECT
Starred values were filed as active, the others as inactive; i = inactive; . = not tested or not shown. A selection: hits, their analogues and other compounds. The true share with any hit is near 1.7%.

SMILES | HNF4A DNA FP | IDE cell inh | TPT1 inhibitor | CSN inh | IDE cell activ | Rpn11 inh | TPT1 inh confirm | RNase T1 inh
CCCc1nc2ccc([N+](=O)[O-])cc2[nH]1 | 3.6 | 7.2 | 28.9* | 1.2 | 1.4 | i | 3.7 | 7.3
CCN(CC)c1ccc(C=C2SC(=S)NC2=O)cc1 | 5.0 | . | . | -73.9 | -105.1 | . | . | .
NNc1nc2c(-c3ccc(F)cc3)nnn2c2ccccc12 | 25.4 | 5.5 | 29.2* | 17.6 | -1.8 | . | 80.7* | 91.5*
Cn1cc(C(=O)C(=O)N2CCCc3ccccc32)c2ccccc21 | -4.0 | -4.5 | 0.6 | -7.2 | 4.8 | i | . | .
Cc1ccccc1-n1c(SCc2c(C)noc2C)nnc1-c1ccncc1 | 3.2 | 6.2 | 32.5* | 4.6 | 4.5 | i | 11.3 | 16.0
Cc1nc2ccccc2c(=O)n1/N=C/c1ccc2ccccc2c1O | 1.3 | 1.0 | 54.1* | 7.3 | -0.7 | i | 25.9* | 34.5*
COCCn1c(SCC(=O)Nc2ccc3[nH]c(=O)[nH]c3c2)nc2ccccc21 | -0.4 | 0.0 | . | -1.7 | 1.3 | i | . | .
Clc1ccc(Cn2c(/C=C/c3ccco3)nc3ccccc32)cc1 | 25.4 | 2.1 | 29.1* | 29.7 | 0.1 | . | 33.7* | 46.4*
CC(NC(=O)/C(=C/c1cccc([N+](=O)[O-])c1)NC(=O)c1ccco1)C(=O)O (configuration not stated) | -1.1 | 6.2 | 130.3* | -1.6 | -1.6 | i | 3.3 | 8.3
CC(C)c1ccc(/C=C2\CC/C(=C\C=N\N(C)C)C2=O)cc1 | 15.2 | -7.3 | 80.2* | 6.6 | 0.6 | i | 74.9* | 82.1*
COc1ccc(Cl)cc1NC(=O)Cc1c(F)cccc1Cl | -0.1 | 1.6 | 6.1 | 3.7 | -4.9 | i | . | .
O=C(/C=C/c1ccccc1[N+](=O)[O-])NNC(=O)c1ccncc1 | 0.2 | 0.9 | . | -7.1 | 1.3 | i | . | .
N#Cc1cccc(N=Cc2c(O)ccc3ccccc23)c1 | -1.1 | -0.8 | -3.3 | 2.2 | -1.4 | i | . | .
CCN(CC)c1ccc(C=C(c2nnnn2-c2ccc(C)cc2)c2nnnn2-c2ccc(C)cc2)cc1 | 19.8 | 2.1 | 76.6* | 8.7 | -0.7 | . | 72.7* | 84.5*
CCOCCCNCC(=O)Nc1ccc(S(=O)(=O)NC(C)CC)cc1 (configuration not stated) | 3.1 | 8.4 | 118.3* | 1.4 | 0.5 | i | 10.3 | 12.2
O=C(N/N=C/c1ccc([N+](=O)[O-])cc1)c1cc2ccccc2o1 | -2.9 | -3.0 | -2.9 | 4.8 | 4.6 | i | . | .
CC(NC(=O)CCc1nnc(-c2ccc(-c3ccccc3)cc2)o1)c1nccs1 (configuration not stated) | 0.1 | 7.9 | -5.1 | -3.4 | -7.3 | i | . | .
CN1CCN(S(=O)(=O)c2cccc(C(=O)Nc3sc4c(c3-c3nc5ccccc5[nH]3)CCCC4)c2)CC1 | 0.1 | 2.9 | 32.9* | 2.8 | -5.1 | i | 34.8* | 48.0*
Cc1ccc(S(=O)(=O)N2CCC(C(=O)OCc3ccccc3)CC2)cc1C | 0.2 | 1.5 | 0.4 | 4.7 | 5.8 | i | . | .
O=C1CCC(C(=O)Nc2cc(C(F)(F)F)ccc2-n2cncn2)=NN1 | -4.2 | 0.0 | -0.6 | 0.2 | 0.0 | i | . | .
N#C/C(=C\c1ccc(Sc2ccc(Cl)cc2)o1)c1nc2ccccc2[nH]1 | 13.7 | 9.3 | 52.3* | 4.1 | -12.0 | i | 51.1* | 65.8*
C=CCn1c2ccccc2c2nnc(SCC(=O)OC)nc21 | 1.8 | . | . | -1.7 | . | i | . | .
CC(=O)C1=NOC(CNc2ncc(C(F)(F)F)cc2Cl)C1 (configuration not stated) | 3.6 | -4.1 | 143.1* | -7.2 | 2.6 | i | 11.5 | 10.7
CS(=O)(=O)c1ccc2c(c1)sc1nc(=O)c(/C=C3/C=CC(=O)C(O)=C3)c(N)n12 | 27.2 | -9.0 | 45.3* | 184.9 | -30.3 | . | 98.2* | 104.0*
O=[N+]([O-])c1ccccc1C=NNc1ccccc1 | -0.7 | . | . | -1.6 | -2.9 | i | . | .
SMILES | HNF4A DNA FP | IDE cell inh | TPT1 inhibitor | CSN inh | IDE cell activ | Rpn11 inh | TPT1 inh confirm | RNase T1 inh
C=CCOc1ccc(CNC(C)(C)C)cc1OC | 50.9* | 1.4 | -0.8 | -3.6 | 5.1 | i | . | .
CS(=O)(=O)Nc1ccc(Br)cc1C(=O)c1ccccc1 | 0.5 | 4.0 | -1.3 | -8.7 | 1.4 | i | . | .
C[C@@H]1CN([C@@H](C)CO)C(=O)CCCn2nncc2CO[C@@H]1CN(C)S(=O)(=O)c1ccc(F)cc1 | -6.0 | . | . | 3.7 | . | i | . | .
Cc1cc(N2CCOCC2)ccc1/C=C1\SC(=O)N(C(C)C)C1=O | 14.2 | 9.4 | 37.3* | 4.0 | -3.9 | i | 52.0* | 63.6*
C=CCn1ccc(=NC=C(C#N)C#N)c2ccccc21 | 13.3 | 1.7 | 31.2* | -1.0 | -0.3 | i | 44.7* | 56.9*
CC1CC(=O)c2c(cc3c(-c4c(O)cc(O)c5c(O)c6c(cc45)OC(C)CC6=O)c(O)cc(O)c3c2O)O1 (configuration not stated) | -39.1 | -15.2 | -8.8 | 59.1 | 25.3* | i | . | .
CCN(CC)c1ccc(C=N/C(C#N)=C(\N)C#N)cc1 | 27.6 | 11.6 | 82.6* | 27.5 | -3.6 | . | 116.4* | 121.0*
CN1CCN(S(=O)(=O)c2ccc(Sc3nnc(-c4cccs4)n3-c3ccccc3)nc2)CC1 | 1.7 | 0.3 | 33.7* | -1.3 | 1.7 | i | 2.8 | 4.8
CCCC1Cc2c(sc(N)c2C#N)CO1 (configuration not stated) | 8.2 | 4.4 | 2.3 | -1.1 | 4.0 | i | . | .
COc1ccc(NC(=O)COc2cccc3c2CCNC3=O)cc1 | 1.7 | . | . | 1.2 | 4.7 | i | . | .
CCOc1ccc(N2C(=O)CC(/C=C3/N(C)c4ccccc4C3(C)C)C2=O)cc1 (configuration not stated) | 4.2 | 1.2 | 24.8* | 5.2 | -6.4 | i | 17.6 | 26.1*
c1ccc(NN=C(c2ccccc2)c2cccs2)cc1 | 0.0 | . | . | 2.7 | . | i | . | .
Cc1ccc(-c2cn3nc(-c4ccccc4)c(-c4ccccc4)nc3n2)cc1 | -38.8 | 4.1 | 67.6* | 9.2 | . | i | 70.5* | 74.9*
CCN1C(=O)S/C(=C\c2ccc(N3CCOCC3)cc2C)C1=O | 27.1 | 6.5 | 39.2* | 23.4 | -3.0 | i | 54.9* | 68.7*
Cc1ccc(Nc2nc(-c3ccccc3)c(CC(=O)O)s2)cc1 | 0.1 | 4.1 | 56.5* | -4.7 | 2.7 | i | 21.6 | 31.2*
O=C(COc1ccccc1)N[C@@H]1c2ccccc2CC[C@@H]1OCc1ccccc1 | 1.3 | . | . | 0.9 | -1.5 | i | . | .
O=C(O)Cc1sc(Nc2ccc(F)cc2)nc1-c1cccs1 | 23.4 | 7.4 | 68.2* | 22.0 | -3.9 | . | 48.6* | 63.3*
